In ChEMBL document CHEMBL2321834 (J Med Chem, 2013) one finds inhibition and Activity data, which are given here for two compounds.

Data set [1] concerns the target T1, 17-beta-hydroxysteroid dehydrogenase type 2 (Homo sapiens) (UniProt P37059).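 Also: [3H]estradiol served as substrate, with HPLC analysis after 20 min.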
T1 sequence (whole entry): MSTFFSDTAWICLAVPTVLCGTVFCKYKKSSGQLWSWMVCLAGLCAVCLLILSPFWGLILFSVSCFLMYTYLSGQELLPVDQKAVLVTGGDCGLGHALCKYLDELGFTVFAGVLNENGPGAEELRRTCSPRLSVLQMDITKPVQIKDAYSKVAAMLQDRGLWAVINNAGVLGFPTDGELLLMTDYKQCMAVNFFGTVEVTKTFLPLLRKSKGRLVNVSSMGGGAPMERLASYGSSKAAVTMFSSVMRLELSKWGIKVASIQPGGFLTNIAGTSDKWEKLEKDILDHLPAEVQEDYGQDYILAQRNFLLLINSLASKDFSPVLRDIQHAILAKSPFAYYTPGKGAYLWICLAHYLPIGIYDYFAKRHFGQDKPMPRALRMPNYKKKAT
As to conditions: Placenta, Microsomal, at 1 µM.

A further data set deals with MDA-MB-231. In words: Cytotoxicity against human MDA-MB-231 cells at 50 uM after 3 hrs by MTT assay. It counts as cell-based. The note with it: mda-mb-231, 3 h. Put shortly:
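MTT conversion read-out, following Denisot et al. Tested at 2.5, 10 and 50 µM with 3 h incubation.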
In general terms: Tetrazolium assays rely on reduction of a dye to a coloured formazan, in cell work by metabolically active cells.

Data set [2] addresses T2, 17-beta-hydroxysteroid dehydrogenase type 1 (Homo sapiens) (UniProt P14061).
T2 sequence (whole entry): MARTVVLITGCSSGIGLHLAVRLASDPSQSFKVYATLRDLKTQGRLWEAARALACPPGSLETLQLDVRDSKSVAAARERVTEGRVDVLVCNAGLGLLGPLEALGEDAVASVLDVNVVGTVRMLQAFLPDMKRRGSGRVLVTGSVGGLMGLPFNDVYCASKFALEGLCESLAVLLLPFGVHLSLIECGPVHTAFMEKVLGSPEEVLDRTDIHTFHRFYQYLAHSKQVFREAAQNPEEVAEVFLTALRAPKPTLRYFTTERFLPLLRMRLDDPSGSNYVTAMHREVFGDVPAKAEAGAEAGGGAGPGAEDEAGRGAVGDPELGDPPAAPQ
As to conditions: at 1 µM.

For the next data set, the species on record is Callithrix jacchus. In words: Inhibition of 17beta-HSD2 in common marmoset placental microsomal fraction assessed as inhibition of [3H]E2 conversion to E1 at 1 uM by scintillation counting analysis. It counts as microsomes. As to conditions: Placenta. Put shortly: (§1)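 Cell-free assay measuring percent inhibition of the E2-to-E1 transformation. Enzyme source was the microsomal fraction of rat or mouse liver, or of Callithrix jacchus placenta for the marmoset.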

The target in data set [3] is T3, Aldo-keto reductase family 1 member C3 (Homo sapiens) (UniProt P42330).
T3 sequence (whole entry): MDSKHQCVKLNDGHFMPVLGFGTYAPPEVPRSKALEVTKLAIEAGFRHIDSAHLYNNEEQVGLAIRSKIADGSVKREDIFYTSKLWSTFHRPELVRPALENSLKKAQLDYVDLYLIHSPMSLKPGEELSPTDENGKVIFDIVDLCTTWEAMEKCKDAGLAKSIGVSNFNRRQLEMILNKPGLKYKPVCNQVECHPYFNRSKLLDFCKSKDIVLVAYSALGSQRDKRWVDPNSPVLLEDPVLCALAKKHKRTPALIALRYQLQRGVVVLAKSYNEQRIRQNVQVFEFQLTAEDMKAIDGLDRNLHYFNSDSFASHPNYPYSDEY
In words: Inhibition of human recombinant 17beta-HSD5 expressed in Escherichia coli using [1,2,6,7-3H]A-dione as substrate at 1 uM by scintillation counting analysis.

The target in data set [4] is T4, Peroxisomal multifunctional enzyme type 2 (Homo sapiens) (UniProt P51659).
T4 sequence (whole entry): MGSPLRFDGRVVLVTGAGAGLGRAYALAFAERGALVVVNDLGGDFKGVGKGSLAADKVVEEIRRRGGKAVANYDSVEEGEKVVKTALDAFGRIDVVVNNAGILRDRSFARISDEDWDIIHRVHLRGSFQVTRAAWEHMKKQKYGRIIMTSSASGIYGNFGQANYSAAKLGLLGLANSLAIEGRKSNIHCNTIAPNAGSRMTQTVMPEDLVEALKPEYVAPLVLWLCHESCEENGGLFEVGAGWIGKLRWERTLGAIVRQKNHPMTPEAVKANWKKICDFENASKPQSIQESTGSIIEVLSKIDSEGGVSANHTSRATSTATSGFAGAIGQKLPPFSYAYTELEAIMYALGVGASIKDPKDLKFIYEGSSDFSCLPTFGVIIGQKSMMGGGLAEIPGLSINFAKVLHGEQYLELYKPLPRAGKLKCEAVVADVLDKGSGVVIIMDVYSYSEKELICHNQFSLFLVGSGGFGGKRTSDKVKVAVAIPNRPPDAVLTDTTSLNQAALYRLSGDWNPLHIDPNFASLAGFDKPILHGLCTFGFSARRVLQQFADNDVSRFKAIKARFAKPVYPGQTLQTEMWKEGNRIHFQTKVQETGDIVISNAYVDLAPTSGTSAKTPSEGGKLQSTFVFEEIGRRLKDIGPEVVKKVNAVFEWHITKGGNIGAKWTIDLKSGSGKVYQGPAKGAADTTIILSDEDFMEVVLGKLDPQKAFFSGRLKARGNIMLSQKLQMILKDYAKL
As to the kind of experiment: Inhibition of human recombinant 17beta-HSD4 SDR domain expressed in Escherichia coli using [6,7-3H]E2 as substrate at 1 uM by scintillation counting analysis.

The target of data set [5] is T5, Estradiol 17-beta-dehydrogenase 2 (Rattus norvegicus) (UniProt Q62730).
T5 sequence (whole entry): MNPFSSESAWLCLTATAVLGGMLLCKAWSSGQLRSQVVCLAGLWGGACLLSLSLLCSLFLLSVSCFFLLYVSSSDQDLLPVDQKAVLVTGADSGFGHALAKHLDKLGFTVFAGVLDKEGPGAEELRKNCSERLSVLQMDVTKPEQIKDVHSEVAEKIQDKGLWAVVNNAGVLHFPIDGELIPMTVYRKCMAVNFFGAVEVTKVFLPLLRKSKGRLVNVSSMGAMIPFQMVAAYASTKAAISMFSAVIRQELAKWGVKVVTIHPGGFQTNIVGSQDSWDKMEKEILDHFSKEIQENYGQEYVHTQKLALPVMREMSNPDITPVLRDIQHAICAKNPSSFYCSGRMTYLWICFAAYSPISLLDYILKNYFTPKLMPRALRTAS
In words: Inhibition of 17beta-HSD2 in rat liver microsomal fraction assessed as inhibition of [3H]E2 conversion to E1 at 1 uM by scintillation counting analysis. It counts as microsomes. Put shortly:
as §1
(Microsomes from liver hold many membrane-bound enzymes, among them those of drug oxidation.)

Activity calls are given as the source filed them. The rule behind the calls is not given here.

With `COc1cccc(N(C)C(=O)c2ccc(-c3cccc(OC)c3F)s2)c1`, the inhibition (usually the relative decrease from the control value, in per cent) in data set [1] worked out at 93%; in data set [2], 17%; in the data set filed under Callithrix jacchus, 45%; in data set [3], 26%. In addition, the Activity result with MDA-MB-231 is listed as “Non-toxic”. Also, the inhibition entry in data set [4] and in data set [5] was “inactive” in each case.

Turning to `COc1cccc(-c2ccc(C(=O)N(C)Cc3cccc(O)c3)s2)c1F`, the inhibition was 89% in data set [1]; below 10% in data set [2]; 47% in the data set filed under Callithrix jacchus; 33% in data set [3]; 25% in data set [5]. For the same compound, the Activity result in the data set with MDA-MB-231 is listed as “Non-toxic”. For the same compound, in data set [4], the inhibition entry is “inactive”.
